Laboratory results published in ChEMBL document CHEMBL2331124, “Efficient synthesis of anacardic acid analogues and their antibacterial activities” (Bioorg Med Chem Lett, 2013).
≈ marks a conversion by molar mass, not a printed value.

Experiments:
[1] = Cytotoxicity against human HepG2 cells after 24 hrs by resazurin assay; assay type: cell-based
[2] = Cytotoxicity against HEK293 cells after 24 hrs by resazurin assay; assay type: cell-based; conditions: human
[3] = tested on: Staphylococcus aureus; test: Antibacterial activity against glycopeptide-intermediate Staphylococcus aureus NRS 19 assessed as growth inhibition after 24 hrs by CLSI twofold serial broth microdilution method; assay type: functional; conditions: NRS 19, 24 h
How it was run: (§1)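 CLSI-standard twofold serial broth microdilution; MIC read-out in μg/mL, with vancomycin tested alongside as reference antibiotic.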

[4] = tested on: Staphylococcus aureus; test: Antibacterial activity against methicillin-resistant Staphylococcus aureus ATCC 43300 assessed as growth inhibition after 24 hrs by CLSI twofold serial broth microdilution method; assay type: functional; conditions: ATCC 43300, 24 h
How it was run: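 Read-out was the MIC in μg/mL, determined by twofold serial broth microdilution to CLSI standards.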

[5] = tested on: Staphylococcus aureus; test: Antibacterial activity against Staphylococcus aureus ATCC 25923 assessed as growth inhibition after 24 hrs by CLSI twofold serial broth microdilution method; assay type: functional; conditions: ATCC 25923, 24 h; how it was run: as §1

Compound	CC50 at 24 h [1]	CC50 at 24 h [2]	MIC [3]	MIC [4]	MIC [5]
COc1cc(CCc2ccccc2)cc(OC)c1OC	> 100 µM	> 100 µM			
COc1cc(/C=C\c2ccc3ccccc3c2)cc(OC)c1OC [NAPHTHYLCOMBRETASTATIN]	> 100 µM	> 100 µM			
Cc1cc(O)c(C(=O)O)c(CCc2ccc3ccccc3c2)c1	38 µM	40 µM	128 µg/mL (≈ 418 µM)	64 µg/mL (≈ 209 µM)	32 µg/mL (≈ 104 µM)
O=C(O)c1c(O)cccc1/C=C/c1ccccc1	> 100 µM	> 100 µM			
COc1cc(O)c(C(=O)O)c(C=Cc2ccc3ccccc3c2)c1 (mixture of isomers)	79 µM	65 µM	128 µg/mL	128 µg/mL	> 128 µg/mL
COc1cc(O)c(C(=O)O)c(CCc2ccc3ccccc3c2)c1	71 µM	65 µM	128 µg/mL (≈ 397 µM)	64 µg/mL (≈ 199 µM)	64 µg/mL (≈ 199 µM)
O=C(O)c1c(O)cccc1C=Cc1ccc2ccccc2c1 (mixture of isomers)	71 µM	97 µM	64 µg/mL	64 µg/mL	64 µg/mL
O=C(O)c1c(O)cccc1CCc1ccccc1	> 100 µM	> 100 µM			
CCN(CC)C(=O)c1c(/C=C\c2ccc3ccccc3c2)cc(OC)cc1OC	> 100 µM	> 100 µM			
CCN(CC)C(=O)c1c(O)cccc1CCc1ccc2ccccc2c1	> 100 µM	> 100 µM			
Cc1cc(O)c(C(=O)O)c(C=Cc2ccc3ccccc3c2)c1 (mixture of isomers)	30 µM	52 µM	32 µg/mL	16 µg/mL	16 µg/mL
COc1cc(C)cc(C=Cc2ccc3ccccc3c2)c1C(=O)O (mixture of isomers)	117 µM	119 µM	> 128 µg/mL	> 128 µg/mL	> 128 µg/mL
COc1cc(C=Cc2ccc3ccccc3c2)c(C(=O)O)c(OC)c1	> 100 µM	> 100 µM	> 128 µg/mL	> 128 µg/mL	> 128 µg/mL
COc1cccc(C=Cc2ccc3ccccc3c2)c1C(=O)O (mixture of isomers)	> 100 µM	> 100 µM	> 128 µg/mL	> 128 µg/mL	> 128 µg/mL
CCN(CC)C(=O)c1c(O)cc(O)cc1CCc1ccc2ccccc2c1	36.4 µM	30.6 µM			
Oc1cc(CCc2ccc3ccccc3c2)cc(O)c1O	> 100 µM	> 100 µM			
COc1cc(/C=C/c2ccc3ccccc3c2)cc(OC)c1OC	16.8 µM	23.4 µM			
COc1cc(/C=C\c2ccccc2)cc(OC)c1OC	20.2 µM	36 µM			
O=C(O)c1c(O)cc(Cl)cc1C=Cc1ccc2ccccc2c1 (mixture of isomers)	25 µM	38 µM	16 µg/mL	16 µg/mL	16 µg/mL
COc1cc(CCc2ccc3ccccc3c2)cc(OC)c1OC	> 100 µM	> 100 µM			
CCN(CC)C(=O)c1c(/C=C/c2ccc3ccccc3c2)cc(OC)cc1OC	> 100 µM	> 100 µM			
CCN(CC)C(=O)c1c(CCc2ccc3ccccc3c2)cc(OC)cc1OC	59 µM	> 100 µM			
Oc1cc(CCc2ccccc2)cc(O)c1O	102 µM	106 µM			
O=C(O)c1c(O)cccc1CCc1ccc2ccccc2c1	> 100 µM	> 100 µM	> 128 µg/mL	> 128 µg/mL	> 128 µg/mL
COc1cc(/C=C/c2ccccc2)cc(OC)c1OC	38.4 µM	62.6 µM			
CCN(CC)C(=O)c1c(CCc2ccc3ccccc3c2)cccc1OC	35.8 µM	85.7 µM			
COc1cc(Cl)cc(C=Cc2ccc3ccccc3c2)c1C(=O)O	104 µM	93 µM	128 µg/mL (≈ 378 µM)	64 µg/mL (≈ 189 µM)	> 128 µg/mL
CCN(CC)C(=O)c1c(/C=C\c2ccc3ccccc3c2)cccc1OC	28 µM	38.7 µM			
CCN(CC)C(=O)c1c(/C=C/c2ccc3ccccc3c2)cccc1OC		116 µM			
O=C(O)c1c(O)cc(Cl)cc1CCc1ccc2ccccc2c1	35 µM	35 µM	128 µg/mL (≈ 392 µM)	16 µg/mL (≈ 49 µM)	16 µg/mL (≈ 49 µM)
